Hits are enriched below; roughly 3.1% of the tested compounds scored in any of these assays.
SENP8 block-1: SENP8 protease inhibitors, primary screen, biochemical, luminescence; purified SENP8, Z-RLRGG-aminoluciferin cleavage; inhibition, % at 10 µM; 330,000 compounds, 1.2% hits; AID 2540, 2010; in the data active = inhibition above about 50%
SENP8 block-2: human SENP8 protease inhibitors, primary screen, biochemical, fluorescence, Nedd8 protein substrate, uHTS; Sentrin-specific protease 8 (Homo sapiens), Q96LD8; recombinant SENP8; inhibition, % at 20 µM; 360,000 compounds, 0.64% hits; AID 602440, 2012; in the data active = inhibition mostly above about 40%, no sharp cut-off; inactive = mostly below about 27%
SENP7 block: SENP7 protease inhibitors, primary screen, biochemical, luminescence, uHTS; recombinant SENP7, Z-RLRGG-aminoluciferin luminescence, 40 min; AID 434973, 2010; 330,000 compounds, 1.5% hits; inhibition, % at 5 µM; Sentrin-specific protease 7 (Homo sapiens), Q9BQF6;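 active = inhibition above about 50% at the single test dose, limit read from the data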;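 also: plate controls were DMSO with enzyme for no effect and no enzyme buffer wells for full effect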
Target sequence (Q9BQF6 706-1050 limits assumed): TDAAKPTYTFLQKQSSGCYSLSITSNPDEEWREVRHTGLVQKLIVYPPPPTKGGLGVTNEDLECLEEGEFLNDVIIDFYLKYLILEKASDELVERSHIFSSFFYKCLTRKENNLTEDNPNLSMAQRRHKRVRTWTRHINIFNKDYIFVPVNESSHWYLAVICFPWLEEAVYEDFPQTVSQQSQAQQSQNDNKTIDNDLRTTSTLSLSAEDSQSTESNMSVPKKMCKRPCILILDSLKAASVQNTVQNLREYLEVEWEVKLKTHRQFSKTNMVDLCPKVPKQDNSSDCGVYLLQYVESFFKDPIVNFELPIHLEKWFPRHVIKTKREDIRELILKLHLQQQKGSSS
SENP6 inh: SENP6 protease inhibitors, primary screen, biochemical, luminescence, uHTS. Sentrin-specific protease 6 (Homo sapiens), Q9GZR1. 330,000 compounds, 1.8% hits. inhibition, % at 10 µM. Recombinant SENP6 catalytic domain, aminoluciferin luminescence;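 active = inhibition above about 50% at the single tested dose, limit read from the data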;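 also: plate controls were DMSO wells with enzyme for no effect and DMSO wells lacking enzyme for full effect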
UBC13 polyUb: UBC13 polyubiquitin chain formation inhibitors, primary screen, biochemical, TR-FRET, uHTS; Ubiquitin-conjugating enzyme E2 N (Homo sapiens), P61088; inhibition, % at 20 µM; 330,000 compounds, 0.47% hits; in the data active = inhibition above about 45%, passing the limit was not always enough
Target sequence (P61088 whole entry, looked up): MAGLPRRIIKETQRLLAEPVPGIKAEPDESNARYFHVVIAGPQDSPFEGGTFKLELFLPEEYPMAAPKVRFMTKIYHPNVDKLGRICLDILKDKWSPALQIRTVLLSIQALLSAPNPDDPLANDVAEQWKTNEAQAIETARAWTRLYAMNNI
Apaf1 inhib: inhibitors of human Apaf-1 apoptosome, primary screen, biochemical, DEVD-Rh110 fluorescence, uHTS; reconstituted apoptosome caspase-3 activity; 330,000 compounds, 0.71% hits; inhibition, % at 20 µM; active = inhibition of at least 40% at 20 µM;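 also: plate controls were DMSO wells for no effect and DEVD-CHO caspase inhibitor wells for full effect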
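Material: reconstituted apoptosome with Apaf-1, cytochrome c, caspase-9, procaspase-3, dATP / Buffer or medium: pH 7.5 Hepes buffer with CHAPS, BSA, DTT / Also added: cytochrome c with DEVD-Rh110 / Schedule: compound with Apaf-1, dATP, procaspase-3 30 min, then 50 min reaction, room temperature / Technique: rhodamine 110 fluorescence at Ex 480/Em 540 nm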
Casp3 UBC13 ctr: CASP3 inhibitor validation, counterassay for project on UBE2N polyubiquitination blockers, biochemical, one dose. shares compounds with UBC13 polyUb. Recombinant caspase-3, Caspase-Glo 3/7 luminescence, 60 min. inhibition, % at 20 µM. 1,400 compounds, 4% hits. AID 488856, 2010;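 active = mean inhibition across replicates above about 26%, limit read from the data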;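 also: plate controls were DMSO with caspase-3 for no effect and DMSO wells lacking enzyme for full effect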
UBC13 conf: UBC13 polyubiquitination inhibitors, single-point retest, confirmation, biochemical, TR-FRET, single concentration; shares compounds with UBC13 polyUb; inhibition, % at 10 µM; 1,400 compounds, 68% hits; in the data active = inhibition above about 45%
Apaf-1 inh conf2: Apaf-1 inhibitors, single-dose retest, confirmation, biochemical, fluorescence, DEVD-Rh110, 20 µM; shares compounds with Apaf1 inhib; reconstituted apoptosome, caspase-3 DEVD-Rh110 fluorescence; inhibition, % at 20 µM; 1,800 compounds, 25% hits;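 active = mean inhibition of at least 40% at 20 µM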;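 also: plate controls were DMSO wells for no effect and DEVD-CHO caspase inhibitor control wells for full effect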
Rh110 interf inh: Rh110 fluorescence interference by putative Apaf-1 inhibitors, confirmation, artefact control for Apaf-1 inhibitor project, biochemical, 20 µM | shares compounds with Apaf1 inhib | quenched caspase reaction | activation (fluorescence interference), % at 20 µM | 1,800 tested, under 10 active | AID 504615, 2011;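 active = signal rise of 40% or more at 20 µM, treated as a fluorescence artifact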
Apaf1 inh interf: fluorescence interference of Apaf-1 inhibitor hits, dose response, artefact control for Apaf-1 inhibitor project; shares compounds with Apaf1 inhib; fluorescence interference counterscreen, Apaf-1 assay format; IC50, µM; 460 tested, under 10 active; call rule not given here
An asterisk follows results filed as active.

For FC(F)(F)c1cc(CCN2CCNC[C@@H]2c2ccccc2)cc(C(F)(F)F)c1 the results were SENP8 block-1 -34, SENP8 block-2 -7, SENP7 block 2, SENP6 inh -31, UBC13 polyUb 66*, Apaf1 inhib 61*, Casp3 UBC13 ctr 3, UBC13 conf 62*, Apaf-1 inh conf2 17 and Rh110 interf inh 8.
`CCOC(=O)C1CCCN(C(=O)c2ccc3c(c2)C(C)(C)CCC3(C)C)CC1` (stereo not drawn) gave SENP8 block-2 15.
For CCOc1ccc(-c2csc(NC(=O)c3ccco3)n2)cc1 the results were SENP8 block-1 20, SENP8 block-2 -34, SENP7 block 32, SENP6 inh 45, UBC13 polyUb 9 and Apaf1 inhib 3.
`COc1cc(OC)c2c(-c3ccccc3)cc(=O)oc2c1C(CCN1CCCCC1)c1ccc(N(C)C)cc1` (stereo not drawn) gave SENP8 block-1 -1, SENP8 block-2 15, SENP7 block -1, SENP6 inh -15, UBC13 polyUb 51*, Apaf1 inhib 54*, Casp3 UBC13 ctr -1, UBC13 conf 18, Apaf-1 inh conf2 25 and Rh110 interf inh 0.
O=C(c1ccc2c3n(nc2c1)-c1ccc(Cl)cc1CO3)N1CCOCC1 was read as SENP8 block-1 4, SENP8 block-2 -23, SENP7 block -9, SENP6 inh 12, UBC13 polyUb -10 and Apaf1 inhib 4.
Screening COc1ccc(-c2noc(-c3cccnc3)n2)cc1OC returned SENP8 block-1 19, SENP8 block-2 20, SENP7 block 35, SENP6 inh 44, UBC13 polyUb -3 and Apaf1 inhib -9.
Screening CCOc1ccc(/C=N/NC(=O)Cc2csc(Nc3cccc(C(F)(F)F)c3)n2)c(OCC)c1 returned SENP8 block-1 -4, SENP8 block-2 12, SENP7 block 9, SENP6 inh -5, UBC13 polyUb -4 and Apaf1 inhib 17.
For NC1=NC[C@H](CC2CCCCC2)N1CCc1cc(C(F)(F)F)cc(C(F)(F)F)c1 the results were SENP8 block-1 -1, SENP8 block-2 11, SENP7 block 2, SENP6 inh -10, UBC13 polyUb 97*, Apaf1 inhib 74*, Casp3 UBC13 ctr -1, UBC13 conf 98*, Apaf-1 inh conf2 50*, Rh110 interf inh 27 and Apaf1 inh interf >100.
`C#CCOCCOCCOCCNc1nc(N2CCN(C(=O)[C@H](CCCCN)n3cc([C@@H](N)C(C)CC)nn3)CC2)nc(N2CCN(C(=O)[C@H](Cc3cc4ccccc4[nH]3)n3cc([C@@H](N)C(C)CC)nn3)CC2)n1` (stereo partly drawn) gave SENP8 block-1 -10, SENP8 block-2 -9, SENP7 block -15, SENP6 inh -13, UBC13 polyUb 111*, Apaf1 inhib 53*, Casp3 UBC13 ctr -2, UBC13 conf 114*, Apaf-1 inh conf2 4 and Rh110 interf inh -7.
Screening C[C@]1(CC/C(=C/CO)CO)[C@H](C=O)CC[C@@]23COC(=O)C2=CCC[C@@H]31 returned SENP8 block-2 7.
For CC1=CC(=O)Nc2ncccc2O1 the results were SENP8 block-2 inactive.
COC(=O)C1=C(C)N(Cc2ccccc2)C(=NCCc2c[nH]c3ccccc23)N[C@H]1c1cccc(F)c1 was read as SENP8 block-1 -13, SENP8 block-2 11, SENP7 block -10, SENP6 inh -22, UBC13 polyUb 62*, Apaf1 inhib 60*, Casp3 UBC13 ctr 1, UBC13 conf 64*, Apaf-1 inh conf2 21 and Rh110 interf inh 7.
CC(C)(C)CC(C)(C)c1ccc(OCCOCC[N+](C)(C)Cc2ccccc2)cc1 was read as SENP8 block-1 -5, SENP8 block-2 19, SENP7 block -12, SENP6 inh -20, UBC13 polyUb 92*, Apaf1 inhib 82*, Casp3 UBC13 ctr -3, UBC13 conf 91*, Apaf-1 inh conf2 43*, Rh110 interf inh 21 and Apaf1 inh interf >100.
Screening CC(C)[C@H](CN1CCC[C@H]1CN1C(N)=NC[C@H]1C(C)C)N1C[C@@H](Cc2ccccc2)N(CCCC2CCCC2)C1=N returned SENP8 block-1 -20, SENP8 block-2 17, SENP7 block -8, SENP6 inh -49, UBC13 polyUb 70*, Apaf1 inhib 63*, Casp3 UBC13 ctr 1, UBC13 conf 69*, Apaf-1 inh conf2 6 and Rh110 interf inh 0.
O=C(/C=C/c1ccco1)Nc1ccc(-c2nc3ccccc3[nH]2)cc1 was read as SENP8 block-2 -80.
`O=C(CSc1ccsc1[N+](=O)[O-])Nc1cc(F)ccc1F` gave SENP8 block-2 8.
For NC1=NC[C@H](c2ccccc2)N1CCc1cc(C(F)(F)F)cc(C(F)(F)F)c1 the results were SENP8 block-1 -4, SENP8 block-2 14, SENP7 block 0, SENP6 inh -11, UBC13 polyUb 80*, Apaf1 inhib 54*, Casp3 UBC13 ctr -2, UBC13 conf 53*, Apaf-1 inh conf2 30 and Rh110 interf inh 8.

Screens: PubChem BioAssay, Sanford-Burnham Center for Chemical Genomics
